CaV13 FRET inh: Disruptors of the CACNA1D IQ motif to Ca2+-dependent inactivation inhibitor domain association, primary screening, Förster resonance energy transfer in intact living … | HEK cells, CFP/YFP FRET ICDI-IQ, plate reader, 10 min; percent FRET-ratio fall versus neutral wells | inhibition, % at 12.3 µM | 340,000 compounds, 0.098% hits | AID 743397;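 active = mean replicate inhibition of at least 30% and at least 1% of replicates passing that level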
GRK2 aptamer HTS: inhibitors of human GRK2 displacing RNA aptamer; P25098; 330,000 compounds, 0.59% hits; inhibition of aptamer binding, % at 10 µM; bead flow cytometry, FAM-aptamer displacement from GRK2;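 active = inhibition of aptamer binding above 40%, roughly 3 SD of noise, on plates passing a quality check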;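 also: median bead fluorescence of bound FAM aptamer so fluorescent compounds give negative values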
procasp3 activ: activates human procaspase-3 | recombinant procaspase-3 D3A, Ac-DEVD-pNA absorbance 405 nm | 330,000 compounds, 0.11% hits | activation, % at 8.5 µM;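 active = activation above the mean of all tested compounds plus 3 SD, cut at about 21% in these data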
Target sequence (P42574 whole entry D9A/D28A/D175A): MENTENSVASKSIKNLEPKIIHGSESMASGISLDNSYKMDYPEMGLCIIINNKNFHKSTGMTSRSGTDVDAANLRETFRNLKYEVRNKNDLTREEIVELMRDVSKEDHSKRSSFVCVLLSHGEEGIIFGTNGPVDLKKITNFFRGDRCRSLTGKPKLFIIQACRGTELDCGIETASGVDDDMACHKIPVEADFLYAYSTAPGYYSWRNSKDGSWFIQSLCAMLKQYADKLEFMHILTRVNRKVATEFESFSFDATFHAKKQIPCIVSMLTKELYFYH
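Technique: 405 nm absorbance of p-nitroaniline, reads at 0 and 120 min; Test system: Procaspase-3 D3A mutant; Incubation: 1 h enzyme-compound preincubation, then 2 h substrate reaction, 25 °C; Repeats: singlicate, each compound tested once; Benchmarks: low control DMSO wells, high control DMSO plus 5 µM PC-3 D3A.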
proCasp7 act: counter-screen for procaspase-3 activators: activators of human procaspase-7 | recombinant procaspase-7, Ac-DEVD-pNA absorbance 405 nm; D23A/D198A/D206A triple mutant, cannot self-cleave; scale: DMSO 0, 5 µM enzyme 100 | activation, % at 8.5 µM | 330,000 compounds, 0.093% hits;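 active = percent activation above the screen-wide mean plus 3 SD, cut at about 25% in these data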
Target sequence (P55210 whole entry D23A/D198A/D206A): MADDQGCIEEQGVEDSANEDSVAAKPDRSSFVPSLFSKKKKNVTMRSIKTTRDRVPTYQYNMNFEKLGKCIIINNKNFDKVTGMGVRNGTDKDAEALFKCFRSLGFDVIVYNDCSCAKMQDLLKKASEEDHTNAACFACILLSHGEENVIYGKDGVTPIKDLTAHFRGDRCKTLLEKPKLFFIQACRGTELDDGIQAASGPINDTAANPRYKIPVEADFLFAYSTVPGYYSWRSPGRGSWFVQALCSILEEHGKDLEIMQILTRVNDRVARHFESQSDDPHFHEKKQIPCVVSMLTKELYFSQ
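signal = Epi-absorbance of released pNA at 405 nm, two timepoints | assay system = Uncleavable procaspase-7 mutant enzyme | reagent = Ac-DEVD-pNA substrate, 400 µM as added | times = 1 h enzyme–compound preincubation and 2 h substrate reaction, both 25 °C | benchmarks = low DMSO alone, high DMSO plus 5 µM PC-7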
T cell modulator: T cell immune modulators affecting CD8 T cell-vesicle binding; 2C CD8+ T cell-vesicle binding, flow cytometry; stronger effect = lower value; 330,000 compounds, 0.068% hits; response (vesicle binding), % at 7 µM;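 active = response, share of CD8 T cells binding vesicles, and their 90th percentile fluorescence all below set limits, cut at about 80% in these data, passing the limit was not always enough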;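 also: values below 100% mean blocked vesicle binding to the CD8+ T cells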
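Material: murine 2C transgenic CD8+ T lymphocytes / Also added: QL9-peptide-loaded Drosophila micro-vesicles bearing Ld, ICAM-1 and B7-1 / Schedule: binding step 1.5 h, 37 °C, antibody labelling 20 min, ice / Signal: flow cytometry, PE anti-B7-1 (FL2) versus Alexa647 anti-CD8 (FL8), PFA-fixed / Evaluation: percent CD8+ FL2 mean versus row control / Benchmarks: naked versus QL9-loaded vesicles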
aDG glyco act: alpha-DG glycosylation activation; Pro5-aDG cells, alpha-DG glycosylation AlphaScreen (IIH6); 0% Pro5, 100% B10-LARGE cell signal; 360,000 compounds, 0.22% hits; activation, % at 10 µM;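 active = activation of at least 8% versus controls, or a plate z-score of at least 8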;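 also: Pro5 are CHO cells carrying HIG-tagged alpha-DG that lacks glycosylation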
GRK2 inh confirm: confirmation of human GRK2 inhibitors displacing RNA aptamer; shares compounds with GRK2 aptamer HTS; bead-bound GRK2, FAM-aptamer displacement, flow cytometry; aptamer displacement, % at 10 µM; 2,000 compounds, 4% hits;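 active = aptamer displacement above 40%, near three times the noise of non-fluorescent compounds, on plates passing quality checks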;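 also: negative values mostly reflect intrinsic compound fluorescence rather than true enhancement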
Aptamer quench 1: quenches fluorescent RNA aptamer, GRK2 hit artifact; Fluorescent RNA aptamer beads, quenching, flow cytometry; stronger effect = higher value; AID 504521; 110 tested, under 10 active; fluorescence change (kMESF span), kMESF (concentration not given with the values); shares compounds with GRK2 aptamer HTS;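 active = compounds whose bead fluorescence drops by more than 37 kMESF across the dose range, marking them as dye quenchers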
FAM quench CP1: quenches fluorescent RNA aptamer, GRK2 hit artifact. shares compounds with GRK2 aptamer HTS. Carboxyfluorescein RNA aptamer on beads, flow cytometry quenching; stronger effect = lower value. fluorescence response (% of DMSO), % at 10 µM. 2,000 tested, under 10 active. AID 504580;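 active = compounds that quench the bead-bound fluorescent RNA probe, cutting fluorescence to under half of the solvent control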;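 also: counterscreen run without GRK2 so only probe quenching by compound is measured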
GRK2 confirm 2: human GRK2 inhibition confirmation, cherry pick 2; shares compounds with GRK2 aptamer HTS; bead-bound GRK2, FAM-aptamer displacement, flow cytometry; inhibition of aptamer binding, % at 10 µM; 360 tested, under 10 active; AID 504782;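 active = inhibition of aptamer binding above 40%, about triple the noise seen with nonglowing compounds, on plates passing quality control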;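 also: negative values mostly come from compounds that fluoresce themselves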
Aptamer quench3: aptamer fluorescence quenching in GRK2 counter-screen dose response; AID 504819; change in fluorescence (kMESF span), kMESF (concentration not given with the values); Streptavidin beads, FAM-RNA aptamer fluorescence quenching, flow cytometry; shares compounds with GRK2 aptamer HTS; 25 tested, under 10 active;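 active = compounds quenching the bead-bound labeled aptamer, with fluorescence dropping by more than 37 kMESF over the dose range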
FAM quench SP: aptamer fluorescence quenching in GRK2 counter-screen; 360 tested, under 10 active; AID 588494; fluorescence response vs DMSO, % at 10 µM; carboxyfluorescein RNA aptamer beads, flow cytometry quenching; stronger effect = lower value; shares compounds with GRK2 aptamer HTS;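 active = response vs DMSO under 50%, meaning signal dropped by over half, treated as fluorescence quencher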;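 also: labelled aptamer on streptavidin beads without GRK2 as a quench counter-screen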
FAM quench PS1: aptamer fluorescence quenching in GRK2 powder counter-screen | shares compounds with GRK2 aptamer HTS | Bead-bound FAM RNA aptamer fluorescence quenching, flow cytometry; stronger effect = lower value | fluorescence ratio to DMSO, % at 11.1 µM | 35 tested, under 10 active;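 active = compounds that dim the fluorescent label, raw bead signal shifting by over 33 units between lowest and highest dose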
Numbers stand for hits; n = inactive; x = no result shown. This is a sample that favours compounds with a hit; in the whole collection about 1.1% have one here.

SMILES | CaV13 FRET inh | GRK2 aptamer HTS | procasp3 activ | proCasp7 act | T cell modulator | aDG glyco act | GRK2 inh confirm | FAM quench CP1 | others
O=C(NC1=NCCS1)C1CCN(S(=O)(=O)c2cc([N+](=O)[O-])ccc2Cl)CC1 | n | n | n | n | n | n | n | n
O=C(O)c1ccc2c(c1)[C@@H]1C=CC[C@@H]1[C@H](c1ccccn1)N2 | n | 42 | n | n | n | n | n | n
CCOc1ccccc1NC(=O)CCS(=O)(=O)c1ccc(Br)cc1 | n | 98 | n | n | n | n | 92 | n | Aptamer quench 1=n;Aptamer quench3=n;FAM quench PS1=n
O=C(Cn1cnc2c(nnn2Cc2ccccc2F)c1=O)OCc1ccccc1 | n | 82.0 | n | n | n | n | n | n
CC(C)C(C(=O)O)N1C(=O)/C(=C/C=C/c2ccco2)SC1=S (stereo not drawn) | x | 95 | n | n | n | n | 55 | n | Aptamer quench 1=n
O=C(NC1CCCCC1)N1CCSC1=Nc1ccccc1 | n | 43 | n | n | n | n | n | n
COc1ccc(COC(=O)C2CCN(S(=O)(=O)c3ccc(C)cc3)CC2)cc1 | n | n | n | n | n | n | x | x
CC1CCC(C(C)C)C(OC(=O)COC(=O)c2ccc(=O)[nH]c2)C1 (stereo not drawn) | n | n | n | n | n | n | x | x
COC(=O)[C@]1(CC(C)C)NC=C(C(=O)c2ccccc2)[C@@H]1c1cccs1 | n | x | x | x | x | x | x | x
COc1ccc2[nH]c3c(N4CCc5ccccc5C4)ncnc3c2c1 | n | n | n | n | n | n | x | x
CCc1ccccc1NC(=O)CCS(=O)(=O)c1ccc(Br)cc1 | n | 57 | n | n | n | n | n | n | Aptamer quench 1=n;Aptamer quench3=n;FAM quench PS1=n
O=[N+]([O-])c1ccc(N2CCN(c3cccc(Cl)c3)CC2)nc1 | n | n | n | n | n | n | n | n
O=C(CCc1n[nH]c(=O)[nH]c1=O)N1CCCCC1 | n | n | n | n | n | n | n | n
O=C(Nc1cccc(-c2ccc(N3CCOCC3)nn2)c1)c1ccccc1 | n | n | n | n | n | n | n | n | Aptamer quench 1=n
CCOc1ccc(NC(=O)CCS(=O)(=O)c2ccc(Br)cc2)cc1 | n | 83 | n | n | n | n | x | x | GRK2 confirm 2=60;Aptamer quench3=n;FAM quench SP=n;FAM quench PS1=n
O=C(COC(=O)CSc1ccc(Br)cc1)NCc1ccco1 | n | n | n | n | n | n | x | x
O=C(Nc1ccc(O)c(-c2nc3ccccc3s2)c1)c1cccs1 | n | n | n | n | n | n | x | x
O=C(NN1C(=O)/C(=C/C=C/c2ccccc2)SC1=S)c1ccncc1 | n | n | n | n | n | n | x | x
